Data published in ChEMBL document CHEMBL3877250, “Design, synthesis, and biological evaluation of (2E)-(2-oxo-1, 2-dihydro-3H-indol-3-ylidene)acetate derivatives as anti-proliferative agents through ROS-induced cell apoptosis” (Eur J Med Chem, 2016).

Assays:
[1] = Cytotoxicity against human HepG2 cells after 72 hrs by CCK-8 assay; format: functional, cell-based; conditions: HepG2, 72 h
Outline: (§1)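 Cells kept in RPMI 1640 with 10% heat-inactivated fetal calf serum and 1% streptomycin/penicillin at 37 °C, 5% CO2. After compound exposure, CCK-8 was added and cells were incubated 4 h at 37 °C, then absorbance was read at 450 nm. Viability is relative to untreated cells (100%). IC50 comes from nonlinear regression, mean of three separate determinations. Single-concentration screen at 20 µM.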

[2] = Cytotoxicity against human HL60 cells assessed as growth inhibition at 20 uM after 72 hrs by CCK-8 assay; format: functional; conditions: HL-60, 72 h, read-out: GI; outline: as §1
[3] = Cytotoxicity against human SK-BR-3 cells after 72 hrs by CCK-8 assay; format: functional, cell-based; conditions: SK-BR-3, 72 h; outline: as §1
[4] = Cytotoxicity against human HCT116 cells assessed as growth inhibition at 20 uM after 72 hrs by CCK-8 assay; format: functional; conditions: HCT-116, 72 h, read-out: GI; outline: as §1
[5] = Cytotoxicity against human HCT116 cells after 72 hrs by CCK-8 assay; format: functional, cell-based; conditions: HCT-116, 72 h; outline: as §1
[6] = Cytotoxicity against human SW480 cells assessed as growth inhibition at 20 uM after 72 hrs by CCK-8 assay; format: functional; conditions: SW480, 72 h, read-out: GI; outline: as §1
[7] = Cytotoxicity against human Saos2 cells after 72 hrs by CCK-8 assay; format: functional, cell-based; conditions: SAOS-2, 72 h; outline: as §1
[8] = Cytotoxicity against human OVCAR3 cells assessed as growth inhibition at 20 uM after 72 hrs by CCK-8 assay; format: functional; conditions: OVCAR-3, 72 h, read-out: GI; outline: as §1
[9] = Cytotoxicity against human MDA-MB-231 cells assessed as growth inhibition at 20 uM after 72 hrs by CCK-8 assay; format: functional; conditions: MDA-MB-231, 72 h, read-out: GI; outline: as §1
[10] = Cytotoxicity against human OVCAR3 cells after 72 hrs by CCK-8 assay; format: functional, cell-based; conditions: OVCAR-3, 72 h; outline: as §1
[11] = Cytotoxicity against human L02 cells after 72 hrs by CCK-8 assay; format: toxicity, cell-based; outline: as §1
[12] = Cytotoxicity against human L02 cells; format: toxicity, cell-based
[13] = Cytotoxicity against human SW480 cells after 72 hrs by CCK-8 assay; format: functional, cell-based; conditions: SW480, 72 h; outline: as §1
[14] = Cytotoxicity against human MDA-MB-231 cells after 72 hrs by CCK-8 assay; format: functional, cell-based; conditions: MDA-MB-231, 72 h; outline: as §1
[15] = Cytotoxicity against human L02 cells assessed as growth inhibition at 20 uM after 72 hrs by CCK-8 assay; format: toxicity, cell-based; conditions: read-out: GI; outline: as §1
[16] = Cytotoxicity against human HL60 cells after 72 hrs by CCK-8 assay; format: functional, cell-based; conditions: HL-60, 72 h; outline: as §1
[17] = Cytotoxicity against human Saos2 cells assessed as growth inhibition at 20 uM after 72 hrs by CCK-8 assay; format: functional; conditions: SAOS-2, 72 h, read-out: GI; outline: as §1
[18] = Cytotoxicity against human SK-BR-3 cells assessed as growth inhibition at 20 uM after 72 hrs by CCK-8 assay; format: functional; conditions: SK-BR-3, 72 h, read-out: GI; outline: as §1
[19] = Antitumor activity against human HepG2 cells assessed as growth inhibition at 20 uM after 72 hrs by CCK-8 assay; format: functional; conditions: HepG2, 72 h, read-out: GI; outline: as §1

`CC(C)(C)OC(=O)/C=C1/C(=O)Nc2ccc(Cl)cc21` gave an IC50 [1] of 8.99 µM, an inhibition of growth at 20 µM [2] of 94.9% and an IC50 [3] of 6.48 µM. For the same compound, the inhibition of growth at 20 µM [4] was 89.7%, the IC50 [5] was 5.5 µM and the inhibition of growth at 20 µM [6] was 78.5%. The IC50 [7] was 6.51 µM, the inhibition of growth at 20 µM [8] was 59.4% and the inhibition of growth at 20 µM [9] was 87.6%. For the same compound, the IC50 [10] was 19 µM, the IC50 at 72 h [11] was 4.72 µM and the IC50 [12] was 6.18 µM. The IC50 [13] was 5.49 µM, the IC50 [14] was 3.11 µM and the inhibition at 72 h, 20 µM [15] was 63.3%. The IC50 [16] was 3.16 µM, the inhibition of growth at 20 µM [17] was 82.3% and the inhibition of growth at 20 µM [18] was 87.6%. The inhibition of growth at 20 µM [19] was 87.1%.
In the case of `CN1C(=O)/C(=C/C(=O)OC(C)(C)C)c2ccccc21`, the inhibition of growth at 20 µM [2] is reported as 94.7%, the inhibition of growth at 20 µM [4] is reported as 87.5% and the inhibition of growth at 20 µM [6] is reported as 77.8%. The inhibition of growth at 20 µM [8] was 57.1%, the inhibition of growth at 20 µM [9] was 86.6% and the IC50 at 72 h [11] was 4.32 µM. It also gave an IC50 [12] of 12.2 µM, an inhibition at 72 h, 20 µM [15] of 61.4% and an IC50 [16] of 2.76 µM. For the same compound, the inhibition of growth at 20 µM [17] was 81.9%, the inhibition of growth at 20 µM [18] was 87.6% and the inhibition of growth at 20 µM [19] was 88.4%.
For `COc1ccc2c(c1)/C(=C\C(=O)OC(C)(C)C)C(=O)N2`, the inhibition of growth at 20 µM [2] was 94.2%, the inhibition of growth at 20 µM [4] was 89.6% and the inhibition of growth at 20 µM [6] was 78.7%. For the same compound, the inhibition of growth at 20 µM [8] was 59%, the inhibition of growth at 20 µM [9] was 87.6% and the IC50 at 72 h [11] was 3.82 µM. It also gave an inhibition at 72 h, 20 µM [15] of 63.7%, an IC50 [16] of 6.19 µM and an inhibition of growth at 20 µM [17] of 82%. For the same compound, the inhibition of growth at 20 µM [18] was 87.7% and the inhibition of growth at 20 µM [19] was 90.1%.
